# High-throughput results (PubChem BioAssay)
# TRPC4 act = activators of mouse TRPC4 channel, primary screen, Fluo4 calcium, HEK293 TRPC4beta/mu-opioid cells. Short transient receptor potential channel 4 (Mus musculus), Q9QUQ5. Fluo4 calcium fluorescence; hits give high values. B-score at 10 µM. 0.49% of 310,000 active. AID 2237, 2010;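 active = B-score above 5 SD of library B-scores, and initial fluorescence ratio not above library mean plus 5 SD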;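 note: positive B-score marks a calcium rise read as TRPC4 activation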
#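 Incubation: 45 min room-temperature Fluo4 loading, 110 s read / System: HEK293 cells stably co-expressing mouse TRPC4beta and mu-opioid receptor / Signal: Fluo4 fluorescence, kinetic / Control set: buffer (low) and maximal DAMGO (high) / Measure: integrated baseline-normalised fluorescence ratio, converted to per-well B score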
# TRPC4 potent = positive allosteric modulators of TRPC4, primary screen, cell-based, mouse TRPC4beta, HEK293 mu-opioid, Fluo-4 calcium. Short transient receptor potential channel 4 (Mus musculus), Q9QUQ5. DAMGO EC20, Fluo-4 Ca2+ flux; hits give high values. B-score at 10 µM. 0.42% of 310,000 active. AID 2227, 2009;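 active = B-score of calcium response area above 5 SD of library B-scores, with initial fluorescence ratio within 5 SD of library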;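 note: B-score of integrated fluorescence ratio over time as area under calcium response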
# TRPC6 activator = mouse TRPC6 channel activators, primary screen, cell-based, HEK293, membrane potential dye; Short transient receptor potential channel 6 (Mus musculus), Q61143; HEK293-TRPC6 membrane potential dye fluorescence; hits give high values; B-score at 10 µM; 0.13% of 310,000 active; AID 2550, 2010;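 active = B-score of the integrated fluorescence ratio above library mean plus 3 SD, and starting fluorescence ratio within library mean plus 5 SD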;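 note: higher score means more depolarization so channel activation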
# TRPC6 inh = mouse TRPC6 channel inhibitors, primary screen, cell-based, HEK293, membrane potential dye | ACh-evoked depolarization; hits give low values | B-score at 10 µM | 1.1% of 310,000 active;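 active = B-score under library mean minus 3 SD, initial fluorescence not abnormally high, positive integrated signal ratio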;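 note: B-score derived from integrated fluorescence ratio over the kinetic read; more negative B-score means stronger inhibition of depolarization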
# TRPC4 block = inhibitors of mouse TRPC4 channel, primary screen, Fluo4 calcium, HEK293 TRPC4beta/mu-opioid cells. AID 2247, 2010. B-score at 10 µM. DAMGO-evoked Fluo4 calcium flux; hits give low values. 0.39% of 300,000 active;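 active = B-score over 3 SD under the library average, no early fluorescence shift, positive overall ratio signal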
#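 test system = HEK293 cells with stable TRPC4beta plus mu-opioid receptor expression | detection = Fluo4 Ca2+ flux fluorescence | read-out = integrated fluorescence ratio relative to baseline, converted to per-well B score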
# Active calls of the source: *; i = inactive; ! = not active in a repeat. Shown are actives, neighbours in structure and some others; about 2.3% of the full set was active somewhere.
SMILES,TRPC4 act,TRPC4 potent,TRPC6 activator,TRPC6 inh,TRPC4 block
O=C(Nc1cccc(Cl)c1)N1CCN2C(=O)c3ccccc3C12c1ccccc1 (configuration not stated),i,i,i,i,-6*
CCCCc1nc2cc(C(=O)NCc3ccccn3)ccc2o1,i,i,i,i,i
COc1ccc(NC(=O)c2cccc(-n3c(C)ccc3C)c2)c(OC)c1,i,i,i,i,i
O=C(CSc1nc(=O)n(CCN2CCOCC2)c2c1CCC2)Nc1ccc(OC(F)(F)F)cc1,i,i,i,i,-6*
CCOc1ccc(CCNC(=O)c2nnc(CS(=O)(=O)c3ccccc3)o2)cc1OCC,i,i,i,i,i
Cc1noc(C)c1COC(=O)[C@@H](NC(=O)c1ccccc1Cl)C(C)C,i,48*,i,i,i
Cc1ccnc(NC(=O)c2ccc3c(c2)S(=O)(=O)c2ccccc2C3=O)c1,i,i,i,i,i
Cc1ccccc1N1CCN(C2CCCN(C(=O)c3cn4cccc(C)c4n3)C2)CC1 (configuration not stated),i,i,i,i,i
O=C(Nc1cccnc1)C1CCN(S(=O)(=O)c2ccc(Cl)cc2)CC1,i,i,i,i,i
Cc1ccc2c(C)c(C(=O)N3CCN(c4cnccn4)CC3)oc2c1C,i,i,i,i,i
O=C(NCCCN1CCCC1=O)C(=O)NCC1OCCCN1S(=O)(=O)c1cc(F)ccc1F (configuration not stated),i,i,i,i,i
CN(Cc1cccc(F)c1)CC(O)COCc1ccccc1Cl (configuration not stated),i,i,i,i,-6*
O=C(CCC1CCCC1)c1c(O)c2ccccc2oc1=O,193*,i,i,i,i
CCOc1ccccc1CN1CCNC(=O)C1CC(=O)NCCc1ccccn1 (configuration not stated),88*,i,i,i,i
CCc1ccc(N2CC(C(=O)OCC(=O)NNC(=O)c3ccccc3)CC2=O)cc1 (configuration not stated),i,i,i,i,i
Cc1ccc(Cn2c(SCCN3CCCCC3)nc3c2c(=O)n(C)c(=O)n3C)cc1,43*,70*,i,i,i
CCCCOc1ccc(C(=O)NCC(=O)NCC(c2ccc(OC)cc2)N2CCCC2)cc1 (configuration not stated),i,14*,i,i,i
CCN(CC)c1ncnc2scc(C3COc4ccccc4O3)c12 (configuration not stated),i,i,i,i,-7*
CCCc1cc(=O)oc2cc(C)cc(OCC(=O)N[C@@H](CSCc3ccccc3)C(=O)O)c12,i,i,i,i,i
CC(=O)c1ccc(N2CCN(C(=O)CCS(=O)(=O)c3ccc4c(c3)NC(=O)CS4)CC2)cc1,i,17*,i,i,i
CCn1c(SCC(=O)N(C)c2ccccc2)nc2c([nH]c3ccccc32)c1=O,i,i,i,i,i
CCN1CCN(c2ncc(C(=O)Nc3cc(Cl)ccc3OC)c3ccccc23)CC1,i,12*,i,i,i
CCCCCCc1c(C)c2ccc(OCC(=O)N3CCC[C@H]3C(=O)O)c(C)c2oc1=O,i,i,i,i,i
CC(=O)N1c2ccc(S(=O)(=O)N(C)C3CCCCC3)cc2CC1C (configuration not stated),i,i,i,i,i
O=C(O)c1ccc(NC2=C(Cl)C(=O)c3ccccc3C2=O)cc1,i,i,i,i,-5*
SMILES,TRPC4 act,TRPC4 potent,TRPC6 activator,TRPC6 inh,TRPC4 block
Cc1ccc(N(C(=O)c2snc(C(N)=O)c2N)C(C(=O)NCC2CCCO2)c2ccc3ncccc3c2)cc1 (configuration not stated),i,i,i,i,i
CCn1c(NCc2ccccn2)nc2ccccc21,71*,i,i,i,i
CCN(CC)c1ccc(/C=C2\SC(=O)N(C(C)C)C2=O)o1,i,i,i,i,i
Cc1ccc(/C=C2\SC(=S)N(C(Cc3ccccc3)C(=O)O)C2=O)cc1 (configuration not stated),i,i,i,i,-8*
COc1cc(C2(c3ccc(O)c(OC)c3)C(=O)Nc3c(C)cc(Br)cc32)ccc1O,i,27*,i,i,i
O=C(Nc1ccccc1N1CCCCC1)c1ccc(Cl)c([N+](=O)[O-])c1,i,i,i,i,i
CN(C(=O)COC(=O)c1ccccc1C(=O)N1CCN(c2ccccc2)CC1)c1ccccc1,i,i,i,i,i
O=C(NCCCN1CCN(c2ccccc2)CC1)Nc1ccccc1C(F)(F)F,i,i,i,i,-6*
CCOC(=O)c1nc(C)nc(Sc2n[nH]c(-c3cc(C(F)(F)F)cc(C(F)(F)F)c3)n2)c1C,i,i,i,i,i
CC12CCC(C(=O)Nc3cccc(Cl)c3Cl)([C@H](Br)C1=O)C2(C)C (some centres not stated),i,i,i,i,i
CN(C)/C=C1\C(=O)N(c2ccc([N+](=O)[O-])cc2)N=C1c1ccccc1,47*,i,i,i,-6*
O=[N+]([O-])c1ccc(/C=N/Nc2nc(N3CCCCC3)nc(N3CCCCC3)n2)o1,i,22*,i,i,i
COc1ccc(C(O)(C2CCCCC2)C(CN2CCOCC2)c2ccccc2)cc1 (configuration not stated),i,14*,i,i,i
CCCCN=C(Nc1ccc(Cl)cc1)c1cccnc1,i,i,i,i,-6*
O=C(O)c1nn(CCOc2cccc(Br)c2)c(=O)c2ccccc12,i,i,i,i,i
CCOC(=O)C1(Cc2cccc(OC)c2)CCN(CC2CC=CCC2)CC1 (configuration not stated),i,i,i,i,-5*
COc1ccc(CN=Cc2[nH]c3ccc(Br)c(Cl)c3c2O)cc1,i,i,16*,i,i
CCCn1c(=O)c2ccccc2n2c(SCCOc3ccccc3)nnc12,i,i,i,i,-7*
CC(=O)c1ccc(N2CCN(c3ccc(S(=O)(=O)NCCCN(C)C)cc3[N+](=O)[O-])CC2)cc1,i,26*,i,i,i
